≈ marks a conversion by molar mass, not a printed value.

Assay [1] is filed under the species Rattus norvegicus. Put plainly: In vitro inhibitory activity against rat microsomal lipid peroxidation (m-LPO). Format: functional. The method in brief: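 Lipid peroxidation used rat liver microsomes driven by ferrous sulfate/cysteine, per the Malvy et al. approach. IC50 is given in µg/mL.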
Assay [2] deals with Mus musculus. Put plainly: In vivo activity against serum lipid peroxidation level (s-LPO) by using Alloxan-induced hyperlipoperoxidemia method in BALB/c mice after peroral administration at 100 mg/kg dose. Format: functional. The settings on record: route oral. Summed up: (§1)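 Male BALB/c mice, 8 weeks old, were fasted 18 h and then given alloxan 75 mg/kg iv. Compound was dosed orally 30 min before and 24 and 30 h after alloxan. Cervical blood was taken at 48 h, diluted in saline and centrifuged. Serum LPO was measured by TBA method; cholesterol and TG by enzymatic kits. Values are % decrease versus alloxan controls without compound.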

The species entered for assay [3] is Rattus norvegicus. Put plainly: Inhibitory activity on peroxidation by a relative peroxide value(POV) to vitamin E by using ethyl linoleate. Format: functional. Summed up: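 Peroxide formed was titrated with 0.01 N Na2S2O3 after adding water. The peroxide value was expressed relative to vitamin E.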
The species entered for assay [4] is Rattus norvegicus. The assay can be described thus: liver weight in Wistar-Imamichi rats at 0.2% in the diet for 7 days in 6 rats. The note with it: dose 0.2% in diet.
The test system of assay [5] is Rattus norvegicus. The assay can be described thus: Hypotriglyceridemic activity of Wistar-Imamichi rats in 6 animals at 300 mg/kg dose.
The test system of assay [6] is Mus musculus. Put plainly: Hypoglycemic activity at dose 50 mg/Kg in KK-mice after peroral administration. The format is functional. Summed up:
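Male KK-mice, a genetically diabetic NIDDM model, were housed singly from 8 weeks of age and used at about 4-5 months once body weight exceeded 40 g. Compound was suspended in 0.5% carboxymethylcellulose saline and dosed orally 18 h before tail-vein blood sampling into heparinized tubes. Plasma glucose was measured with a glucose analyzer. Values are % decrease versus vehicle-dosed controls run simultaneously.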

For assay [7], the system named is Mus musculus. Put plainly: In vivo activity against triglycerides (TG) by using Alloxan-induced hyperlipoperoxidemia method in BALB/c mice after peroral administration at 100 mg/Kg dose. Format: functional. Summed up:
as §1

The test system of assay [8] is Mus musculus. The assay can be described thus: In vivo activity against hypocholesterol (CHOL) by using Alloxan-induced hyperlipoperoxidemia method in BALB/c mice after peroral administration at 100 mg/Kg dose. The format is functional. Summed up:
as §1

Assay [9] has as its system Mus musculus. The assay can be described thus: In vivo activity against serum lipid peroxidation level (s-LPO) by using Alloxan-induced hyperlipoperoxidemia method in BALB/c mice after peroral administration at 100 mg/Kg dose. Format: functional. The method in brief: as §1

Usually IC50 stands for the concentration that inhibits the measured activity by half. Lower therefore signals greater potency in that assay. The compound `COc1c(OC(C)=O)c(C)c2c(c1OC)OC(C)(CCOc1ccc(CC3SC(N)=NC3=O)cc1)CC2` (stereo not drawn) yielded an IC50 in assay [1] of 0.3 µg/mL (≈ 0.568 µM).
Consider `CC(=O)Oc1cc2c(cc1C(C)(C)C)OC(C)(CCOc1ccc(CC3SC(N)=NC3=O)cc1)CC2` (stereo not drawn), for which inhibition in assay [1] was half-maximal at 0.1 µg/mL (≈ 0.196 µM) (IC50).
As for `Cc1cc(OCCCC(C)(C)CO)c(C)c(C)c1O`, the Decrease turned out to be 27.4% in [2] and 57.3% in assay [5]. This compound came in with an IC50 in assay [1] of 0.1 µg/mL (≈ 0.375 µM). This compound also gave a Relative peroxidation in assay [3] of 0.42. Moreover, the Increase in assay [4] was 23.9%.
For `CC(=O)Oc1c(C)c(C)c2c(c1C)CCC(C)(COc1ccc(CC3SC(=O)NC3=O)cc1)O2` (stereo not drawn), the Decrease in [6] was 2.6%; in assay [7] it was -4%; in assay [8], 4%; in assay [9], 6.7%. This compound also returned an IC50 in assay [1] of under 0.1 µg/mL.
In the case of `Cc1c(C)c2c(c(C)c1O)CCC(C)(COc1ccc(CC3SC(N)=NC3=O)cc1)O2` (stereo not drawn), the Decrease is 16.8% in assay [7], 7.2% in assay [8] and 11.9% in assay [9]. Also, the IC50 in [1] was under 0.1 µg/mL.
In assay [1], `Cc1cc(OCCCCCCCC(C)(C)CO)c(C)c(C)c1O` came in with an IC50 of under 0.1 µg/mL.
Regarding `Cc1c(C)c2c(c(C)c1O)CCC(C)(COc1ccc(CC(Cl)C(=O)O)cc1)O2` (stereo not drawn), the Decrease stood at 33.9% in assay [7], 14.9% in assay [8] and 46.3% in assay [9]. The IC50 in assay [1] was 0.1 µg/mL (≈ 0.239 µM).
Compound `Cc1cc(OCCCC(C)(C)C(=O)O)c(C)c(C)c1O` gave an IC50 in assay [1] of over 1 µg/mL. This compound yielded a Relative peroxidation in [3] of 0.71.
Turning to `Cc1c(C)c2c(c(C)c1O)CCC(COc1ccc(CC3SC(=O)NC3=O)cc1)O2` (stereo not drawn), the IC50 in assay [1] was under 0.1 µg/mL.
As to `Cc1c(C)c2c(c(C)c1O)CCC(COc1ccc(CC3SC(=O)NC3=O)cc1)(CC(C)C)O2` (stereo not drawn), the figures for the Decrease in assay [7], in assay [8] and in assay [9] were 11.9%, 12.1% and 1.5%, respectively. For the same compound, in [1], the IC50 was found to be 0.1 µg/mL (≈ 0.207 µM).
`Cc1c(C)c2c(c(C)c1OC(=O)c1ccccc1)CCC(C)(COc1ccc(CC3SC(=O)NC3=O)cc1)O2` (stereo not drawn) returned an IC50 in assay [1] of 0.1 µg/mL (≈ 0.183 µM).
The same measure, in the same setting: for `Cc1c(C)c2c(c(C)c1O)SCO2` the value was under 0.1 µg/mL; for `Cc1c(C)c2c(c(C)c1O)SC(C)O2` (stereo not drawn), under 0.1 µg/mL.
On to `CCCC1Oc2c(C)c(C)c(O)c(C)c2S1` (stereo not drawn), for which the IC50 in assay [1] was under 0.1 µg/mL.
The compound `CC(=O)Oc1cc2c(cc1C)OC(C)(COc1ccc(CC3SC(N)=NC3=O)cc1)CC2` (stereo not drawn) registered a half-maximal inhibitory concentration (IC50) in [1] of 0.3 µg/mL (≈ 0.66 µM).

Values taken from ChEMBL document CHEMBL1124681, “Studies on hindered phenols and analogues. 1. Hypolipidemic and hypoglycemic agents with ability to inhibit lipid peroxidation” (J Med Chem, 1989).
